Source: PubChem BioAssay
beta cell repl = induces beta-cell replication in MIN6 cells; proliferation, % at 10 µM; AID 2380; MIN6 cells proliferation, ATPlite luminescence, 48 h; cells starved in 0.2% serum; 100% = growth in 10% serum; 0.29% of 330,000 active;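 active = compounds whose signal lies at least 3.5 SD above the mean of all wells on their plate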;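 note: 0% = DMSO-treated cells in low-serum medium and 100% = 10% serum control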
ATG4B inhibitor = inhibitors of human ATG4B cysteine protease; Q9Y4P1; inhibition, % at 8.33 µM; 0.51% of 340,000 active; ATG4B cleavage of LC3-PLA2, NBD-HPC fluorescence, 1 h; AID 504462; in the data active = inhibition above about 40%
Target sequence (Q9Y4P1 whole entry, looked up): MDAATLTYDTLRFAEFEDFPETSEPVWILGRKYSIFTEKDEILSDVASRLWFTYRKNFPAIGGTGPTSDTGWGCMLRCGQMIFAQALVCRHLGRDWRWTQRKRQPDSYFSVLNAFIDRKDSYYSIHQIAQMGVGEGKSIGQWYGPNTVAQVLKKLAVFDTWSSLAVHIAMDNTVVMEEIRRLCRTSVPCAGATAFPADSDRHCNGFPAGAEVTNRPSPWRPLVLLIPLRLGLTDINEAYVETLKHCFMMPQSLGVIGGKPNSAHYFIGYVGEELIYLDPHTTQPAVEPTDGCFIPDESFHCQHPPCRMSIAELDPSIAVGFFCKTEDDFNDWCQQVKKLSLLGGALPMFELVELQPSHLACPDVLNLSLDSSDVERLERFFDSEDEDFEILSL
HKDC1 inhibitor = blocks human hexokinase HKDC1 activity; recombinant HKDC1, G6PDH/diaphorase resazurin coupled fluorescence; AID 493160; 0.16% of 340,000 active; Q2TB90; inhibition, % at 20 µM;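 active = inhibition above about 35% when tested at 20 µM, limit read from the data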;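 note: plate controls were DMSO wells with enzyme for no effect and DMSO wells lacking enzyme for full effect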
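Test system: recombinant HKDC1 (HK5) hexokinase enzyme, produced in-house; Amount: enzyme 5 µg/mL final; Buffer or medium: Tris pH 8.0 buffer with MgCl2, Tween-20, BSA, BME; Reagent: glucose and ATP substrates; Doses: 20 µM test compound, 1% DMSO; Incubation: 90 min reaction incubation at room temperature, dark; Detection: resorufin fluorescence at 613 nm.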
PvdQ acylase = blocks Pseudomonas aeruginosa PvdQ acylase activity | purified PvdQ acylase, fluorescence plate reader | inhibition, % at 10 µM | 0.063% of 340,000 active; in the data active = inhibition above about 30%, passing the limit was not always enough;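 note: 0% = vehicle neutral wells and 100% = reference inhibitor wells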
VIM-2 inhibitor = blocks Pseudomonas aeruginosa VIM-2 metallo-beta-lactamase; purified VIM-2, nitrocefin hydrolysis, epi-absorbance fluorescence; inhibition, % at 5.6 µM; 0.89% of 290,000 active;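 active = inhibition above the mean of all tested compounds plus 3 SD, cutoff set per screening run, cut at about 7.5% in these data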;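 note: red hydrolysis product quenches plate fluorescence so inhibitors raise well fluorescence; 0% = enzyme with DMSO and 100% = DMSO without enzyme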
IMP-1 inhibitor = inhibitors of Pseudomonas aeruginosa IMP-1 metallo-beta-lactamase; purified IMP-1, nitrocefin hydrolysis, epi-absorbance fluorescence; 0.45% of 290,000 active; inhibition, % at 5.6 µM; AID 1556;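 active = inhibition above the mean plus 3 SD of all compounds in the same screening run, cut at about 4.5% in these data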;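 note: 0% = IMP-1 with DMSO and 100% = DMSO wells lacking enzyme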
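System: purified IMP-1; amount: IMP-1 0.2 nM before substrate addition; compound: single dose, 5.6 µM; times: 25 °C, 15 min preincubation, 25 min reaction; signal: Epi-absorbance via hydrolysed-nitrocefin quenching of white-plate fluorescence, 480/530 nm, EDTA stop; benchmarks: DMSO with and without IMP-1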
ATG4B conf = ATG4B (human) inhibition, single-dose confirmed; shares compounds with ATG4B inhibitor; ATG4B protease fluorescent substrate cleavage assay; inhibition, % at 8.33 µM; 92% of 320 active; AID 504757; in the data active = inhibition above about 39%
PLA2 counter = PLA2 (human) inhibition in ATG4B counter-screen | shares compounds with ATG4B inhibitor | purified PLA2, NBD-C6-HPC fluorescence, 45 min | inhibition, % at 8.33 µM | 66% of 1,600 active; in the data active = inhibition above about 50%
Target sequence (P04054 whole entry, looked up): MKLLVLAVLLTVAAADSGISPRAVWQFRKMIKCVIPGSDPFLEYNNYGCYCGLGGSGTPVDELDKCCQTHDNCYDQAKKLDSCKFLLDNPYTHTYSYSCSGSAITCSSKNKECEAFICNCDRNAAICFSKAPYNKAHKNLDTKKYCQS
Active calls of the source: *; / = no result given. An excerpt weighted towards active compounds, which were near 2% of everything screened.

SMILES | beta cell repl | ATG4B inhibitor | HKDC1 inhibitor | PvdQ acylase | VIM-2 inhibitor | IMP-1 inhibitor | PLA2 counter | others
Cn1nc(C(=O)NNC(=O)c2cccc(Cl)c2)ccc1=O | -0.9 | -13.6 | -6.8 | -8.5 | / | / | /
S=c1[nH]nc(-c2cccnc2)n1Cc1ccccc1 | -0.2 | 0.7 | -5.6 | -12.0 | 3.0 | -3.2 | /
Clc1ccc(Cc2ccccn2)cc1 | -3.4 | -6.5 | 6.0 | -7.4 | / | / | /
Cc1ccc(-c2c3c(nc4sc(C(N)=O)c(N)c24)CCC3)cc1 | -4.3 | 55.2* | 6.6 | 8.6 | 1.4 | -1.9 | 58.7*
CCCCn1c(NC(=O)c2ccccc2)c(C#N)c2nc3ccccc3nc21 | / | 54.9* | 5.2 | 6.2 | -2.3 | 0.5 | 60.3*
COc1ccc(O)c(CNn2c(-c3ccc(Br)cc3)nc3ccccc3c2=O)c1 | -3.8 | -3.8 | -8.4 | -5.6 | -4.5 | -3.2 | /
O=C(c1cc(COc2ccc(F)cc2Cl)on1)N1CCc2sccc2C1 | -2.5 | 32.8 | 0.7 | -11.2 | -1.9 | -1.4 | /
Cc1nc(CSc2ccc(Cl)cc2)cc(NCc2ccccc2)n1 | -1.2 | 72.8* | -0.8 | -9.4 | -3.0 | -1.4 | 78.9*
CC1CCN(CC(=O)Nc2ccccc2-c2ccccc2)CC1 | -3.1 | 45.1* | 7.8 | -3.1 | -3.7 | 1.6 | 68.9*
O=C(NC(=S)Nc1ccccc1[N+](=O)[O-])c1cncc(Br)c1 | -2.7 | 8.1 | 6.0 | -6.1 | -2.1 | -3.1 | /
CC1CCCN(C(=O)c2ccc(COc3ccccc3Br)cc2)C1 (stereo not drawn) | -2.4 | 61.0* | -4.7 | -8.1 | -2.8 | -4.7 | 68.6*
Cc1cccc(N2CCN(C(=O)C3CCN(S(=O)(=O)N4CCOCC4)CC3)CC2)c1C | 0.7 | -9.0 | 9.0 | -6.3 | -2.3 | -1.1 | /
O=C(CSc1ncccn1)NC1CCS(=O)(=O)C1 (stereo not drawn) | 5.8 | 4.7 | -1.6 | -2.3 | -1.1 | -0.4 | /
COc1cc(C(N)=O)cc(Cl)c1OCc1ccccc1 | 1.5 | 59.8* | -3.9 | -7.4 | -0.7 | -1.5 | 60.0*
CSc1ccccc1OCc1cc(C(=O)N2CCc3sccc3C2)no1 | -3.3 | 72.1* | -1.1 | -8.4 | -5.3 | -2.9 | 78.5*
Cc1nn(-c2ccccc2)c(C)c1/C=N/NC(=O)CSc1nc2ccccc2c(=O)n1-c1ccc(Br)cc1 | -4.6 | 21.8 | -0.2 | 7.8 | -2.1 | -3.6 | /
O=c1[nH]c(=S)[nH]c2c1C(c1ccc(Br)cc1)c1c([nH]c(=S)[nH]c1=O)O2 | / | 53.1* | 18.1 | -8.7 | -7.5 | -2.2 | 1.2 | ATG4B conf=15.0
O=C(O/N=C1/CCSc2ccccc21)c1ccccc1 | 0.1 | 42.1* | -3.2 | -9.4 | -7.3 | -1.1 | 36.5 | ATG4B conf=71.5*
O=C1Nc2ccc(Cl)cc2C12Nc1ccccc1-c1nnc(SCc3ccccc3F)nc1O2 (stereo not drawn) | / | 49.5* | 6.4 | -13.3 | -3.2 | -4.2 | 63.2*
CCCOc1ccc2ccccc2c1/C=C1\SC(=O)NC1=O | -4.4 | / | 4.7 | -13.8 | -0.2 | -0.3 | 33.7
FC(F)(F)c1cccc(NC(=S)NCc2ccc(Cl)cc2)c1 | -5.4 | 13.9 | -3.9 | 0.3 | -2.6 | -2.5 | /
Cc1c(Cl)cccc1NC(=S)NCC1COc2ccccc2O1 (stereo not drawn) | -5.6 | 88.4* | -0.2 | -7.0 | -1.8 | -1.3 | 89.2*
Fc1ccc2[nH]c3c(NCc4ccccc4)ncnc3c2c1 | -7.0 | 49.7* | 1.4 | 4.6 | -5.8 | -1.8 | 65.3*
O=C(NCc1c(Cl)cccc1Oc1ccccc1)c1ccccc1 | 0.5 | 47.2* | -1.8 | 7.7 | -2.0 | -0.4 | 56.7*
O=[N+]([O-])c1ccc(N/N=C/c2sc(N3CCOCC3)nc2-c2ccccc2)c(S(=O)(=O)Nc2ccc(Cl)cc2)c1 | / | 12.9 | 0.6 | -3.7 | -2.7 | -2.3 | /
